Laboratory results taken from ChEMBL document CHEMBL1240350, “In vitro activity of CEM-101 against Streptococcus pneumoniae and Streptococcus pyogenes with defined macrolide resistance mechanisms” (Antimicrob Agents Chemother, 2010).
In brackets after ≈: the same amount, converted by molar mass.

Key:
Streptococcus pneumoniae [1] = assay: Antibacterial activity against macrolide-susceptible Streptococcus pneumoniae 7127 harboring S20N mutation in L4 ribosomal protein and A105V mutation in L22 ribosomal protein after 43 passages following overnight incubation by agar dilution method; format: functional
Streptococcus pneumoniae [2] = assay: Antibacterial activity against macrolide-susceptible Streptococcus pneumoniae 1077 after 49 passages following overnight incubation by agar dilution method; format: functional
Streptococcus pneumoniae [3] = assay: Antibacterial activity against macrolide-resistant Streptococcus pneumoniae 2686 harboring mutation in L4 ribosomal protein after 50 passages following overnight incubation by agar dilution method; format: functional
Streptococcus pneumoniae [4] = assay: Antibacterial activity against macrolide-susceptible Streptococcus pneumoniae 7127 harboring S20N mutation in L4 ribosomal protein and A105V mutation in L22 ribosomal protein after 29 passages following overnight incubation by agar dilution method; format: functional
Streptococcus pneumoniae [5] = assay: Antibacterial activity against macrolide-susceptible Streptococcus pneumoniae 1077 after 29 passages following overnight incubation by agar dilution method; format: functional
Streptococcus pyogenes [6] = assay: Antibacterial activity against macrolide-resistant Streptococcus pyogenes 2094 harboring erm(A) gene after 5 passages following overnight incubation by agar dilution method
Streptococcus pyogenes [7] = assay: Antibacterial activity against macrolide-susceptible Streptococcus pyogenes 2132 after 28 passages following overnight incubation by agar dilution method
Streptococcus pyogenes [8] = assay: Antibacterial activity against macrolide-resistant Streptococcus pyogenes 2368 harboring erm(B) gene after 18 passages following overnight incubation by agar dilution method
Streptococcus pneumoniae [9] = assay: Antibacterial activity against macrolide-susceptible Streptococcus pneumoniae 7127 harboring S20N mutation in L4 ribosomal protein and A105V mutation in L22 ribosomal protein after 16 passages following overnight incubation by agar dilution method; format: functional
Streptococcus pneumoniae [10] = assay: Antibacterial activity against macrolide-resistant Streptococcus pneumoniae 1635 harboring erm(A) gene after 32 passages following overnight incubation by agar dilution method; format: functional
Streptococcus pneumoniae [11] = assay: Antibacterial activity against macrolide-resistant Streptococcus pneumoniae 2686 harboring mutation in L4 ribosomal protein after 22 passages following overnight incubation by agar dilution method; format: functional
Streptococcus pyogenes [12] = assay: Antibacterial activity against macrolide-resistant Streptococcus pyogenes 237 harboring mutation in L4 ribosomal protein after 20 passages following overnight incubation by agar dilution method
Streptococcus pneumoniae [13] = assay: Antibacterial activity against macrolide-resistant Streptococcus pneumoniae 3009 harboring mutation in 23S rRNA after 20 passages following overnight incubation by agar dilution method; format: functional
Streptococcus pneumoniae [14] = assay: Antibacterial activity against macrolide-resistant Streptococcus pneumoniae 3665 harboring mef(A) gene after 26 passages following overnight incubation by agar dilution method; format: functional
Streptococcus pneumoniae [15] = assay: Antibacterial activity against macrolide-resistant Streptococcus pneumoniae 1635 harboring erm(A) gene after 49 passages following overnight incubation by agar dilution method; format: functional
Streptococcus pneumoniae [16] = assay: Antibacterial activity against macrolide-resistant Streptococcus pneumoniae 2686 harboring mutation in L4 ribosomal protein after 14 passages following overnight incubation by agar dilution method; format: functional
Streptococcus pneumoniae [17] = assay: Antibacterial activity against macrolide-susceptible Streptococcus pneumoniae 1077 after 15 passages following overnight incubation by […]; format: functional
How it was run: (§1)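 S. pneumoniae parental strains were passaged daily in subinhibitory drug concentrations in cation-adjusted Mueller-Hinton broth with 5% lysed horse blood. Each passage was seeded from the tube 1 to 2 dilutions below the MIC whose turbidity matched the growth control. MICs of resistant clones were measured by CLSI macrodilution. Parent and clone identity was confirmed by PFGE of SmaI-digested DNA.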

Streptococcus pneumoniae [18] = assay: Antibacterial activity against macrolide-resistant Streptococcus pneumoniae 2686 harboring mutation in L4 ribosomal protein after 25 passages following overnight incubation by […]; format: functional; how it was run: as §1

## CCC[C@@H]1C[C@@H](C(=O)N[C@@H]([C@H]2O[C@H](SC)[C@H](O)[C@@H](O)[C@H]2O)[C@H](C)Cl)N(C)C1 [CLINDAMYCIN]
Streptococcus pneumoniae [1]
  MIC: 0.25 µg/mL (≈ 0.588 µM)
Streptococcus pneumoniae [2]
  MIC: 4 µg/mL (≈ 9.41 µM)
Streptococcus pneumoniae [3]
  MIC: 0.125 µg/mL (≈ 0.294 µM)

## CC[C@H]1OC(=O)[C@H](C)[C@@H](O[C@H]2C[C@@](C)(OC)[C@@H](O)[C@H](C)O2)[C@H](C)[C@@H](O[C@@H]2O[C@H](C)C[C@H](N(C)C)[C@H]2O)[C@](C)(O)C[C@@H](C)CN(C)[C@H](C)[C@@H](O)[C@]1(C)O [AZITHROMYCIN]
Streptococcus pneumoniae [4]
  MIC: 0.5 µg/mL (≈ 0.668 µM)
Streptococcus pneumoniae [5]
  MIC: > 64 µg/mL
Streptococcus pyogenes [6]
  MIC: > 64 µg/mL
Streptococcus pyogenes [7]
  MIC: 1 µg/mL (≈ 1.34 µM)

## CC[C@H]1OC(=O)[C@@](C)(F)C(=O)[C@H](C)[C@@H](O[C@@H]2O[C@H](C)C[C@H](N(C)C)[C@H]2O)[C@](C)(OC)C[C@@H](C)C(=O)[C@H](C)[C@H]2N(CCCCn3cc(-c4cccc(N)c4)nn3)C(=O)O[C@]12C [SOLITHROMYCIN]
Streptococcus pyogenes [8]
  MIC: 8 µg/mL (≈ 9.47 µM)
Streptococcus pneumoniae [9]
  MIC: 0.125 µg/mL (≈ 0.148 µM)
Streptococcus pneumoniae [10]
  MIC: 0.06 µg/mL (≈ 0.071 µM)
Streptococcus pneumoniae [11]
  MIC: 0.5 µg/mL (≈ 0.592 µM)
Streptococcus pyogenes [12]
  MIC: 0.25 µg/mL (≈ 0.296 µM)
Streptococcus pneumoniae [13]
  MIC: 0.25 µg/mL (≈ 0.296 µM)

## CC[C@H]1OC(=O)[C@H](C)[C@@H](O[C@H]2C[C@@](C)(OC)[C@@H](O)[C@H](C)O2)[C@H](C)[C@@H](O[C@@H]2O[C@H](C)C[C@H](N(C)C)[C@H]2O)[C@](C)(OC)C[C@@H](C)C(=O)[C@H](C)[C@@H](O)[C@]1(C)O [CLARITHROMYCIN]
Streptococcus pneumoniae [14]
  MIC: 16 µg/mL (≈ 21.4 µM)
Streptococcus pneumoniae [15]
  MIC: > 64 µg/mL
Streptococcus pneumoniae [16]
  MIC: > 64 µg/mL

## CC[C@H]1OC(=O)[C@H](C)C(=O)[C@H](C)[C@@H](O[C@@H]2O[C@H](C)C[C@H](N(C)C)[C@H]2O)[C@](C)(OC)C[C@@H](C)C(=O)[C@H](C)[C@H]2N(CCCCn3cnc(-c4cccnc4)c3)C(=O)O[C@]12C [TELITHROMYCIN]
Streptococcus pneumoniae [17]
  MIC: 0.25 µg/mL (≈ 0.308 µM)
Streptococcus pneumoniae [18]
  MIC: 0.5 µg/mL (≈ 0.616 µM)
